Laboratory results as given in ChEMBL document CHEMBL1152892, “Synthesis and biological evaluation of 3,6-disubstituted [1,2,4]triazolo[3,4-b][1,3,4]thiadiazole derivatives as a novel class of potential anti-tumor agents” (Eur J Med Chem, 2009).
One block for each molecule: values may come before it. Active and inactive are the calls of the source. The rule behind the calls is not given here.

Tests used:
[1] = biological target: Cyclin-dependent kinase 2 (Homo sapiens, UniProt P24941); assay: Inhibition of CDK2/Cyclin A
[2] = Inhibition of CDK4/Cyclin D
[3] = biological target: Cyclin-dependent kinase 1/cyclin B1 (Homo sapiens, UniProt P06493); assay: Inhibition of CDK1/Cyclin B; type: protein-complex assay
Chain of Cyclin-dependent kinase 1/cyclin B1 (P06493 whole entry): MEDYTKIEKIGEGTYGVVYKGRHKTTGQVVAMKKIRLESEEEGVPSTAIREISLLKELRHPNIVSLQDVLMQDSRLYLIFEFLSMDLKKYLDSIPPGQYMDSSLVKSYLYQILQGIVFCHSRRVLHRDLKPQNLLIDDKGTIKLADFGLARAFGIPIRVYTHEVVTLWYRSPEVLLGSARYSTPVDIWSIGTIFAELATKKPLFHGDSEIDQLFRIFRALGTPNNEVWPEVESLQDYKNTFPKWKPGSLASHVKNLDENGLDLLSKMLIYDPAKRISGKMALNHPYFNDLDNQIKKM
Chain of Cyclin-dependent kinase 1/cyclin B1 (P14635 whole entry, further chain): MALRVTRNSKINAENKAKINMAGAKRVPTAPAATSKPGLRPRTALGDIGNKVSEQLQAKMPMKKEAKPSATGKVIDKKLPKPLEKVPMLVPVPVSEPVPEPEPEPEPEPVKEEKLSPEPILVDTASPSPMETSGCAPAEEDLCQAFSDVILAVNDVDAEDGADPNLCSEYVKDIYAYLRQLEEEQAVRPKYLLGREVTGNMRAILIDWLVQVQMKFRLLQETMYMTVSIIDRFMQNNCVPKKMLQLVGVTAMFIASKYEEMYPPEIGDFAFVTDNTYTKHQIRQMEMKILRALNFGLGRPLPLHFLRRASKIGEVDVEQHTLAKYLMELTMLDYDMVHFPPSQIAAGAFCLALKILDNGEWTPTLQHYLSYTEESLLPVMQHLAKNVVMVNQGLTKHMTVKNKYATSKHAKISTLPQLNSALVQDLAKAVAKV

HCC 2998 = assay: Cytotoxicity against human HCC2998 cells after 48 hrs by sulforhodamine B assay; type: functional
Procedure, shortened: (§1)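 NCI human tumor panel. Cells in RPMI 1640 with 5% FBS and 2 mM L-glutamine, 5000–40,000 cells/well by growth characteristics, 24 h preincubation at 37 °C. Compound added at time zero at five 10-fold dilutions, top concentration agent-dependent. Incubated 48 h (5% CO2, 100% humidity), then sulforhodamine B stain and plate-reader OD. GI50 and TGI are the concentrations giving 50% and total growth inhibition, in µM.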

BT-549 = assay: Cytotoxicity against human BT549 cells after 48 hrs by sulforhodamine B assay; type: functional; conditions: for GI50: BT-549, 48 h; procedure, shortened: as §1
KM12 = assay: Cytotoxicity against human KM12 cells after 48 hrs by sulforhodamine B assay; type: functional; conditions: for GI50: KM12, 48 h; procedure, shortened: as §1
SR = assay: Cytotoxicity against human SR cells after 48 hrs by sulforhodamine B assay; type: functional; procedure, shortened: as §1
SF-539 = assay: Cytotoxicity against human SF539 cells after 48 hrs by sulforhodamine B assay; type: functional; procedure, shortened: as §1
A498 = assay: Cytotoxicity against human A498 cells after 48 hrs by sulforhodamine B assay; type: functional; procedure, shortened: as §1
LOX IMVI = assay: Cytotoxicity against human LOXIMVI cells after 48 hrs by sulforhodamine B assay; type: functional; procedure, shortened: as §1
ACHN = assay: Cytotoxicity against human ACHN cells after 48 hrs by sulforhodamine B assay; type: functional; procedure, shortened: as §1
MCF7 [4] = assay: Cytotoxicity against human MCF7 cells after 48 hrs by sulforhodamine B assay; type: functional; procedure, shortened: as §1
HCT-15 = assay: Cytotoxicity against human HCT15 cells after 48 hrs by sulforhodamine B assay; type: functional; procedure, shortened: as §1
OVCAR-3 = assay: Cytotoxicity against human OVCAR-3 cells after 48 hrs by sulforhodamine B assay; type: functional; procedure, shortened: as §1
NCI-H322M = assay: Cytotoxicity against human NCI-H322M cells after 48 hrs by sulforhodamine B assay; type: functional; procedure, shortened: as §1
SF-268 = assay: Cytotoxicity against human SF268 cells after 48 hrs by sulforhodamine B assay; type: functional; procedure, shortened: as §1
RPMI8266 = assay: Cytotoxicity against human […] cells after 48 hrs by sulforhodamine B assay; type: functional; procedure, shortened: as §1
CCRF-CEM = assay: Cytotoxicity against human CCRF-CEM cells after 48 hrs by sulforhodamine B assay; type: functional; procedure, shortened: as §1
UACC-62 = assay: Cytotoxicity against human UACC62 cells after 48 hrs by sulforhodamine B assay; type: functional; procedure, shortened: as §1
NCI-H226 = assay: Cytotoxicity against human NCI-H226 cells after 48 hrs by sulforhodamine B assay; type: functional; conditions: for GI50: NCI-H226, 48 h; procedure, shortened: as §1
[5] = (§2) Cytotoxicity against human Hs 578T cells after 48 hrs by sulforhodamine B assay; type: functional; procedure, shortened: as §1
HOP-62 = assay: Cytotoxicity against human HOP62 cells after 48 hrs by sulforhodamine B assay; type: functional; procedure, shortened: as §1
CAKI-1 = assay: Cytotoxicity against human Caki1 cells after 48 hrs by sulforhodamine B assay; type: functional; procedure, shortened: as §1
MCF7 [6] = assay: Antitumor activity against human MCF7 cells assessed as cell growth at 10 uM after 48 hrs by sulforhodamine B assay; type: functional; conditions: MCF7, 48 h, read-out: Activity
Procedure, shortened: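 NCI primary screen, single concentration 10^-5 M against MCF7, NCI-H460 and SF-268. Cells in RPMI 1640 with 5% FBS and 2 mM L-glutamine, seeded at 5000–40,000 cells/well by cell type, preincubated 24 h at 37 °C. Compound added at time zero, then 48 h incubation (5% CO2, 100% humidity). Growth read by sulforhodamine B optical density, reported as growth percentage.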

SNB-75 = assay: Cytotoxicity against human SNB75 cells after 48 hrs by sulforhodamine B assay; type: functional; procedure, shortened: as §1
OVCAR-4 = assay: Cytotoxicity against human OVCAR4 cells after 48 hrs by sulforhodamine B assay; type: functional; procedure, shortened: as §1
HOP-92 = assay: Cytotoxicity against human HOP92 cells after 48 hrs by sulforhodamine B assay; type: functional; procedure, shortened: as §1
Hs-578T = assay: as §2; type: functional; procedure, shortened: as §1
HCT-116 = assay: Cytotoxicity against human HCT116 cells after 48 hrs by sulforhodamine B assay; type: functional; conditions: HCT-116, 48 h; procedure, shortened: as §1
TK-10 = assay: Cytotoxicity against human TK10 cells after 48 hrs by sulforhodamine B assay; type: functional; procedure, shortened: as §1

IC50 [1]: > 28 µM | IC50 [2]: 37 µM | IC50 [3]: > 120 µM
SMILES: Clc1ccc(OCc2nnc3sc(SCc4ccccc4)nn23)cc1

IC50 [1]: 11 µM | IC50 [2]: 14 µM | IC50 [3]: > 120 µM
SMILES: CCSc1nn2c(C)nnc2s1

IC50 [1]: 0.57 µM | IC50 [2]: > 120 µM | IC50 [3]: > 120 µM
SMILES: Cc1nnc2sc(-c3ccc(N)cc3)nn12
pGI50 (HCC 2998): inactive | GI50 (BT-549): > 100 µM | GI50 (KM12): > 100 µM | pGI50 (SR): inactive | pGI50 (SF-539): inactive | pGI50 (A498): inactive | pGI50 (LOX IMVI): inactive | pGI50 (ACHN): inactive | pGI50 (MCF7 [4]): inactive | pGI50 (HCT-15): inactive | pGI50 (OVCAR-3): inactive | pGI50 (NCI-H322M): inactive | pGI50 (SF-268): inactive | pGI50 (RPMI8266): inactive | pGI50 (CCRF-CEM): inactive | pGI50 (UACC-62): inactive | pGI50 (NCI-H226): inactive | GI50 [5]: 89.1 µM | GI50 (HOP-62; HOP-62, 48 h): 87.1 µM | pGI50 (CAKI-1): inactive | growth at 10 µM (MCF7 [6]): 119% | GI50 (SNB-75; SNB-75, 48 h): 21.4 µM | pGI50 (OVCAR-4): inactive

IC50 [1]: 0.25 µM | IC50 [2]: 12 µM | IC50 [3]: 12 µM
SMILES: Cc1nnc2sc(Cc3sc(N)nc3O)nn12
pGI50 (HCC 2998): inactive | pGI50 (BT-549): inactive | GI50 (KM12): 97.7 µM | pGI50 (HOP-92): inactive | pGI50 (SR): inactive | pGI50 (SF-539): inactive | pGI50 (A498): inactive | pGI50 (LOX IMVI): inactive | pGI50 (ACHN): inactive | pGI50 (MCF7 [4]): inactive | pGI50 (HCT-15): inactive | pGI50 (OVCAR-3): inactive | GI50 (NCI-H322M): 87.1 µM | pGI50 (SF-268): inactive | pGI50 (CCRF-CEM): inactive | pGI50 (UACC-62): inactive | GI50 (NCI-H226): 77.6 µM | pGI50 (Hs-578T): inactive | pGI50 (HOP-62): inactive | GI50 (CAKI-1; CAKI-1, 48 h): 63.1 µM | growth at 10 µM (MCF7 [6]): 130% | GI50 (HCT-116): 83.2 µM | pGI50 (SNB-75): inactive | pGI50 (OVCAR-4): inactive | pGI50 (TK-10): inactive

IC50 [1]: 16 µM | IC50 [2]: > 120 µM | IC50 [3]: > 48 µM
SMILES: Cc1nnc2sc(SCc3ccccc3)nn12

IC50 [1]: 24 µM | IC50 [2]: > 48 µM | IC50 [3]: 14 µM
SMILES: S=c1[nH]c(=S)c2c(Cc3nn4c(Cc5ccccc5)nnc4s3)n[nH]c2[nH]1

IC50 [1]: 14 µM | IC50 [2]: > 48 µM | IC50 [3]: > 120 µM
SMILES: Nc1nc(O)c(Cc2nn3c(Cc4ccccc4)nnc3s2)s1

IC50 [1]: > 28 µM | IC50 [2]: 14 µM | IC50 [3]: > 120 µM
SMILES: Nc1ccc(-c2nn3c(Cc4ccccc4)nnc3s2)cc1

IC50 [1]: > 28 µM | IC50 [2]: > 48 µM | IC50 [3]: > 120 µM
SMILES: NNc1nn2c(Cc3ccccc3)nnc2s1

IC50 [1]: > 28 µM | IC50 [2]: 18 µM | IC50 [3]: 25 µM
SMILES: c1ccc(CSc2nn3c(Cc4ccccc4)nnc3s2)cc1

IC50 [1]: 11 µM | IC50 [2]: > 120 µM | IC50 [3]: 22 µM
SMILES: Cc1nnc2sc(NN)nn12

IC50 [1]: 0.4 µM | IC50 [3]: 0.9 µM
SMILES: Sc1nn2c(COc3ccc(Cl)cc3)nnc2s1
pGI50 (HCC 2998): inactive | GI50 (BT-549): 79.4 µM | pGI50 (KM12): inactive | GI50 (HOP-92; HOP-92, 48 h): 79.4 µM | GI50 (SR): 95.5 µM | pGI50 (SF-539): inactive | pGI50 (A498): inactive | pGI50 (LOX IMVI): inactive | pGI50 (ACHN): inactive | pGI50 (MCF7 [4]): inactive | GI50 (OVCAR-3; OVCAR-3, 48 h): 81.3 µM | pGI50 (NCI-H322M): inactive | pGI50 (SF-268): inactive | pGI50 (RPMI8266): inactive | GI50 (CCRF-CEM): 97.7 µM | pGI50 (UACC-62): inactive | GI50 (NCI-H226): 89.1 µM | GI50 [5]: 87.1 µM | pGI50 (HOP-62): inactive | pGI50 (CAKI-1): inactive | growth at 10 µM (MCF7 [6]): 0% | GI50 (HCT-116): > 100 µM | pGI50 (SNB-75): inactive | pGI50 (OVCAR-4): inactive | pGI50 (TK-10): inactive
